Laboratory results published in ChEMBL document CHEMBL1135248, “Synthesis and evaluation of pseudopeptide analogues of a specific CXCR4 inhibitor, T140: the insertion of an (E)-alkene dipeptide isostere into the betaII'-turn moiety” (Bioorg Med Chem Lett, 2002).
Several values for one entry are separate records, joined by “and”; a condition that tells them apart may be missing. Identical values can stand only once.

Experiments:
MT4 [1] = experiment: Cytotoxicity based on the reduction of the viability of mock-infected MT-4 cells using the MTT method; assay type: functional, Homo sapiens
Outline: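 Mock-infected MT-4 cells were exposed to compound. Loss of viability was read by the MTT method, and CC50 was derived. Values are the mean of at least three experiments.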

MT4 [2] = experiment: Anti-HIV activity based on the protection against HIV-induced cytopathogenicity in MT-4 cells using MTT method; assay type: functional, cell-based, Homo sapiens
Outline: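 MT-4 cells challenged with the X4 strain HIV-1 IIIB. Protection from virus-induced cytopathogenicity was read by the MTT method, and EC50 was derived. Values are the mean of at least three experiments.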

[3] = Selectivity index (SI) is determined as the ratio of CC50/EC50; assay type: functional
Outline: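 Ratio of CC50 to EC50, both taken from MTT read-outs in MT-4 cells: mock-infected cells for CC50 and HIV-1 IIIB-infected cells for EC50. Each value is the mean of at least three experiments.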

Molecule `C[C@H]1/C=C\[C@@H](CCCCN)NC(=O)[C@H](CCCCN)NC(=O)[C@H](CCCN=C(N)N)NC(=O)[C@H](Cc2ccc(O)cc2)NC(=O)[C@@H](NC(=O)[C@H](CSC23C[C@H]4C[C@@H](C2)C[C@@H](C3)C4)NC(=O)[C@H](CCCN=C(N)N)NC(=O)[C@@H](N)CCCN=C(N)N)CSSC[C@@H](C(=O)N[C@@H](CCCN=C(N)N)C(N)=O)NC(=O)[C@H](CCCNC(N)=O)NC(=O)[C@H](CCCN=C(N)N)NC(=O)[C@H](Cc2ccc(O)cc2)NC1=O` has a CC50 (MT4 [1]) of 57 µM and a CC50 (MT4 [1]; Homo sapiens, MT4) of 49 µM.
Molecule `Cc1cn([C@H]2C[C@H](N=[N+]=[N-])[C@@H](CO)O2)c(=O)[nH]c1=O` [ZIDOVUDINE] has a CC50 (MT4 [1]; Homo sapiens, MT4) of 12 µM, an EC50 (MT4 [2]; Homo sapiens, MT4) of 0.0003 µM and an SI [3] of 35000.
For `C[C@H]1/C=C\[C@@H](CCCCN)NC(=O)[C@H](CCCCN)NC(=O)[C@@H](CCCN=C(N)N)NC(=O)[C@H](Cc2ccc(O)cc2)NC(=O)[C@@H](NC(=O)[C@H](Cc2ccc3ccccc3c2)NC(=O)[C@H](CCCN=C(N)N)NC(=O)[C@@H](N)CCCN=C(N)N)CSSC[C@@H](C(=O)N[C@@H](CCCN=C(N)N)C(N)=O)NC(=O)C(CCCNC(N)=O)NC(=O)[C@@H](CCCN=C(N)N)NC(=O)[C@H](Cc2ccc(O)cc2)NC1=O` (stereo partly drawn), the SI [3] was 12000 and 31000.
In the case of `C[C@H]1/C=C\[C@@H](CCCCN)NC(=O)[C@H](CCCCN)NC(=O)[C@@H](CCCN=C(N)N)NC(=O)[C@H](Cc2ccc(O)cc2)NC(=O)[C@@H](NC(=O)[C@H](Cc2c[nH]c3ccccc23)NC(=O)[C@H](CCCN=C(N)N)NC(=O)[C@@H](N)CCCN=C(N)N)CSSC[C@@H](C(=O)N[C@@H](CCCN=C(N)N)C(=O)O)NC(=O)C(CCCNC(N)=O)NC(=O)[C@@H](CCCN=C(N)N)NC(=O)[C@H](Cc2ccc(O)cc2)NC1=O` (stereo partly drawn), the SI [3] is reported as > 78000.
Work on `C[C@H]1/C=C\[C@@H](CCCCN)NC(=O)[C@H](CCCCN)NC(=O)[C@H](CCCN=C(N)N)NC(=O)[C@H](Cc2ccc(O)cc2)NC(=O)[C@@H](NC(=O)[C@H](CSCc2ccccc2)NC(=O)[C@H](CCCN=C(N)N)NC(=O)[C@@H](N)CCCN=C(N)N)CSSC[C@@H](C(=O)N[C@@H](CCCN=C(N)N)C(N)=O)NC(=O)[C@H](CCCNC(N)=O)NC(=O)[C@H](CCCN=C(N)N)NC(=O)[C@H](Cc2ccc(O)cc2)NC1=O` yielded a CC50 (MT4 [1]) of 59 µM and a CC50 (MT4 [1]; Homo sapiens, MT4) of 54 µM.
In the case of `C[C@H]1/C=C\[C@@H](CCCCN)NC(=O)[C@H](CCCCN)NC(=O)[C@H](CCCN=C(N)N)NC(=O)[C@H](Cc2ccc(O)cc2)NC(=O)[C@@H](NC(=O)[C@H](Cc2ccc3ccccc3c2)NC(=O)[C@H](CCCN=C(N)N)NC(=O)[C@@H](N)CCCN=C(N)N)CSSC[C@@H](C(=O)N[C@@H](CCCN=C(N)N)C(=O)O)NC(=O)[C@H](CCCNC(N)=O)NC(=O)[C@H](CCCN=C(N)N)NC(=O)[C@H](Cc2ccc(O)cc2)NC1=O` [listing 1 of 2 here], the EC50 (MT4 [2]; mt4) is reported as < 0.0003 µM and 0.0019 µM.
With `C[C@H]1/C=C\[C@@H](CCCCN)NC(=O)[C@H](CCCCN)NC(=O)[C@@H](CCCN=C(N)N)NC(=O)[C@H](Cc2ccc(O)cc2)NC(=O)[C@@H](NC(=O)[C@H](CSCc2ccccc2)NC(=O)[C@H](CCCN=C(N)N)NC(=O)[C@@H](N)CCCN=C(N)N)CSSC[C@@H](C(=O)N[C@@H](CCCN=C(N)N)C(N)=O)NC(=O)C(CCCNC(N)=O)NC(=O)[C@@H](CCCN=C(N)N)NC(=O)[C@H](Cc2ccc(O)cc2)NC1=O` (stereo partly drawn) the SI [3] was 810 and 1300.
`C[C@H]1/C=C\[C@@H](CCCCN)NC(=O)[C@H](CCCCN)NC(=O)[C@H](CCCN=C(N)N)NC(=O)[C@H](Cc2ccc(O)cc2)NC(=O)[C@@H](NC(=O)[C@H](Cc2ccc3ccccc3c2)NC(=O)[C@H](CCCN=C(N)N)NC(=O)[C@@H](N)CCCN=C(N)N)CSSC[C@@H](C(=O)N[C@@H](CCCN=C(N)N)C(N)=O)NC(=O)[C@H](CCCNC(N)=O)NC(=O)[C@H](CCCN=C(N)N)NC(=O)[C@H](Cc2ccc(O)cc2)NC1=O` gave a CC50 (MT4 [1]) of 58 µM and a CC50 (MT4 [1]; Homo sapiens, MT4) of 57 µM.
`C[C@H]1/C=C\[C@@H](CCCCN)NC(=O)[C@H](CCCCN)NC(=O)[C@H](CCCN=C(N)N)NC(=O)[C@H](Cc2ccc(O)cc2)NC(=O)[C@@H](NC(=O)[C@H](Cc2c[nH]c3ccccc23)NC(=O)[C@H](CCCN=C(N)N)NC(=O)[C@@H](N)CCCN=C(N)N)CSSC[C@@H](C(=O)N[C@@H](CCCN=C(N)N)C(=O)O)NC(=O)[C@H](CCCNC(N)=O)NC(=O)[C@H](CCCN=C(N)N)NC(=O)[C@H](Cc2ccc(O)cc2)NC1=O` gave a CC50 (MT4 [1]; Homo sapiens, MT4) of 100 µM.
In the case of `C[C@H]1/C=C\[C@@H](CCCCN)NC(=O)[C@H](CCCCN)NC(=O)[C@@H](CCCN=C(N)N)NC(=O)[C@H](Cc2ccc(O)cc2)NC(=O)[C@@H](NC(=O)[C@H](Cc2c[nH]c3ccccc23)NC(=O)[C@H](CCCN=C(N)N)NC(=O)[C@@H](N)CCCN=C(N)N)CSSC[C@@H](C(=O)N[C@@H](CCCN=C(N)N)C(N)=O)NC(=O)C(CCCNC(N)=O)NC(=O)[C@@H](CCCN=C(N)N)NC(=O)[C@H](Cc2ccc(O)cc2)NC1=O` (stereo partly drawn), the SI [3] is reported as 15000 and 20000.
For `C[C@H]1/C=C\[C@@H](CCCCN)NC(=O)[C@H](CCCCN)NC(=O)[C@@H](CCCN=C(N)N)NC(=O)[C@H](Cc2ccc(O)cc2)NC(=O)[C@@H](NC(=O)[C@H](CSC23C[C@H]4C[C@@H](C2)C[C@@H](C3)C4)NC(=O)[C@H](CCCN=C(N)N)NC(=O)[C@@H](N)CCCN=C(N)N)CSSC[C@@H](C(=O)N[C@@H](CCCN=C(N)N)C(N)=O)NC(=O)C(CCCNC(N)=O)NC(=O)[C@@H](CCCN=C(N)N)NC(=O)[C@H](Cc2ccc(O)cc2)NC1=O` (stereo partly drawn), the SI [3] was 6900 and 3300.
`Nc1ccn([C@H]2CC[C@@H](CO)O2)c(=O)n1` [ZALCITABINE] gave a CC50 (MT4 [1]; Homo sapiens, MT4) of 48 µM, an EC50 (MT4 [2]; Homo sapiens, MT4) of 0.033 µM and an SI [3] of 1500.
For `C[C@H]1/C=C\[C@@H](CCCCN)NC(=O)[C@H](CCCCN)NC(=O)[C@H](CCCN=C(N)N)NC(=O)[C@H](Cc2ccc(O)cc2)NC(=O)[C@@H](NC(=O)[C@H](Cc2ccc3ccccc3c2)NC(=O)[C@H](CCCN=C(N)N)NC(=O)[C@@H](N)CCCN=C(N)N)CSSC[C@@H](C(=O)N[C@@H](CCCN=C(N)N)C(=O)O)NC(=O)[C@H](CCCNC(N)=O)NC(=O)[C@H](CCCN=C(N)N)NC(=O)[C@H](Cc2ccc(O)cc2)NC1=O` [listing 2 of 2 here], the CC50 (MT4 [1]) was 67 µM and 270 µM.
For `C[C@H]1/C=C\[C@@H](CCCCN)NC(=O)[C@H](CCCCN)NC(=O)[C@H](CCCN=C(N)N)NC(=O)[C@H](Cc2ccc(O)cc2)NC(=O)[C@@H](NC(=O)[C@H](Cc2c[nH]c3ccccc23)NC(=O)[C@H](CCCN=C(N)N)NC(=O)[C@@H](N)CCCN=C(N)N)CSSC[C@@H](C(=O)N[C@@H](CCCN=C(N)N)C(N)=O)NC(=O)[C@H](CCCNC(N)=O)NC(=O)[C@H](CCCN=C(N)N)NC(=O)[C@H](Cc2ccc(O)cc2)NC1=O`, the CC50 (MT4 [1]) was 58 µM and the CC50 (MT4 [1]; Homo sapiens, MT4) was 56 µM.
With `C[C@H]1/C=C\[C@@H](CCCCN)NC(=O)[C@H](CCCCN)NC(=O)[C@@H](CCCN=C(N)N)NC(=O)[C@H](Cc2ccc(O)cc2)NC(=O)[C@@H](NC(=O)[C@H](Cc2ccc3ccccc3c2)NC(=O)[C@H](CCCN=C(N)N)NC(=O)[C@@H](N)CCCN=C(N)N)CSSC[C@@H](C(=O)N[C@@H](CCCN=C(N)N)C(=O)O)NC(=O)C(CCCNC(N)=O)NC(=O)[C@@H](CCCN=C(N)N)NC(=O)[C@H](Cc2ccc(O)cc2)NC1=O` (stereo partly drawn) the SI [3] was > 220000 and 140000.
